Laboratory results: ChEMBL document CHEMBL3525900, “Pharmacokinetics, distribution, and metabolism of [14C]sunitinib in rats, monkeys, and humans” (Drug Metab Dispos, 2012)

Tests used:
Rattus norvegicus [1] = assay: Cmax as total radioactivity in female Sprague-Dawley rat plasma at 5 mg/kg, iv administered as single dose by LC/MS/MS analysis; format: ADME, organism-based; design: dose 5 mg/kg, dosed compound name [14C]Sunitinib, route intravenous; details: in vivo
Procedure, shortened: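 Single dose of [14C]sunitinib L-malate as free base, 50 µCi/kg. IV dose was 5 mg/kg by tail vein in 5 females. Oral dose was 15 mg/kg by gavage in 3 females and 3 males. Total radioactivity was by scintillation counting. […] Cmax was read from raw data, t½ by log-linear regression, AUC by linear trapezoidal rule.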

Cynomolgus monkey = assay: Tmax as total radioactivity in female cynomolgus monkey plasma at 6 mg/kg, po administered as single dose by LC/MS/MS analysis; format: ADME, organism-based, Macaca fascicularis; design: dose 6 mg/kg, dosed compound name [14C]Sunitinib, route oral; details: in vivo
Large intestine = assay: Drug concentration in male Lister Hooded pigmented rat large intestine assessed as radioactivity per gram of tissue at 20 mg/kg administered as single dose via gastric gavage measured after 72 hrs by autoradiographic analysis; format: ADME, organism-based; design: dose 20 mg/kg, dosed compound name [14C]Sunitinib; details: in vivo, po
[2] = Drug concentration in male Lister Hooded pigmented rat pituitary gland assessed as radioactivity per gram of tissue at 20 mg/kg administered as single dose via gastric gavage measured after 72 hrs by autoradiographic analysis; format: ADME, organism-based; design: dose 20 mg/kg, dosed compound name [14C]Sunitinib; details: in vivo, po
[3] = Drug recovery in feces of human at 50 mg, po administered as single dose during 0 to 504 hrs by liquid scintillation counting; format: ADME, organism-based; design: dosed compound name [14C]Sunitinib; details: in vivo
Rattus norvegicus [4] = assay: Drug recovery in cage residue of female Sprague-Dawley rat at 5 mg/kg, iv administered as single dose during 0 to 72 hrs by liquid scintillation counting; format: ADME, organism-based; design: dose 5 mg/kg, dosed compound name [14C]Sunitinib, route intravenous; details: in vivo
Rattus norvegicus [5] = assay: Total drug recovery in female Sprague-Dawley rat at 5 mg/kg, iv administered as single dose during 0 to 72 hrs by liquid scintillation counting; format: ADME, organism-based; design: dose 5 mg/kg, dosed compound name [14C]Sunitinib, route intravenous; details: in vivo
[6] = Drug recovery in feces of male cynomolgus monkey at 6 mg/kg, po administered as single dose during 0 to 336 hrs by liquid scintillation counting; format: ADME, organism-based, Macaca fascicularis; design: dose 6 mg/kg, dosed compound name [14C]Sunitinib, route oral; details: in vivo
Blood [7] = assay: Drug concentration in male Lister Hooded pigmented rat blood assessed as radioactivity per gram of tissue at 20 mg/kg administered as single dose via gastric gavage measured after 24 hrs by autoradiographic analysis; format: ADME, organism-based; design: dose 20 mg/kg, dosed compound name [14C]Sunitinib; details: in vivo, po
Kidney = assay: Drug concentration in female albino rat kidney assessed as radioactivity per gram of tissue at 20 mg/kg administered as single dose via gastric gavage measured after 3 hrs by autoradiographic analysis; format: ADME, organism-based; design: dose 20 mg/kg, dosed compound name [14C]Sunitinib; details: in vivo, po
Procedure, shortened: (§1)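 Sprague Dawley albino rats, ca 7-8 weeks old, dosed once by gastric gavage with [14C]sunitinib L-malate (15 mg freebase/kg, 100 µCi/kg). One male and one female killed by CO2 at 3, 6, 24, 72 and 168 h. Carcasses frozen in solid CO2/hexane, embedded and cut into 30 µm sagittal sections, then freeze-dried. Radioactivity quantified by whole-body autoradiography against standards by regression, background subtracted.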

[8] = Drug concentration in male Lister Hooded pigmented rat uveal tract assessed as radioactivity per gram of tissue at 20 mg/kg administered as single dose via gastric gavage measured after 24 hrs by autoradiographic analysis; format: ADME, organism-based; design: dose 20 mg/kg, dosed compound name [14C]Sunitinib; details: in vivo, po
Liver = assay: Drug concentration in male Lister Hooded pigmented rat liver assessed as radioactivity per gram of tissue at 20 mg/kg administered as single dose via gastric gavage measured after 24 hrs by autoradiographic analysis; format: ADME, organism-based; design: dose 20 mg/kg, dosed compound name [14C]Sunitinib; details: in vivo, po
Blood [9] = assay: Drug concentration in male albino rat blood assessed as radioactivity per gram of tissue at 20 mg/kg administered as single dose via gastric gavage measured after 6 hrs by autoradiographic analysis; format: ADME, organism-based; design: dose 20 mg/kg, dosed compound name [14C]Sunitinib; details: in vivo, po
Zone of skin [10] = assay: Drug concentration in female albino rat abdomen skin assessed as radioactivity per gram of tissue at 20 mg/kg administered as single dose via gastric gavage measured after 6 hrs by autoradiographic analysis; format: ADME, organism-based; design: dose 20 mg/kg, dosed compound name [14C]Sunitinib; details: in vivo, po
Procedure, shortened: (§2)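 Sprague Dawley (albino) rats, ca 7-8 weeks old, received a single gastric-gavage dose of [14C]sunitinib L-malate at 20 mg/kg (15 mg freebase/kg, 100 µCi/kg). One animal per sex killed by CO2 at 3, 6, 24, 72 and 168 h, then frozen in CO2/hexane. 30 µm sagittal sections were cut and freeze-dried. Radioactivity per gram quantified by whole-body autoradiography using regression against standards. LOQ 0.04–0.06 µg freebase equiv/g.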

Thymus [11] = assay: Drug concentration in female albino rat thymus assessed as radioactivity per gram of tissue at 20 mg/kg administered as single dose via gastric gavage measured after 6 hrs by autoradiographic analysis; format: ADME, organism-based; design: dose 20 mg/kg, dosed compound name [14C]Sunitinib; details: in vivo, po
Spleen = assay: Drug concentration in male Lister Hooded pigmented rat spleen assessed as radioactivity per gram of tissue at 20 mg/kg administered as single dose via gastric gavage measured after 168 hrs by autoradiographic analysis; format: ADME, organism-based; design: dose 20 mg/kg, dosed compound name [14C]Sunitinib; details: in vivo, po
Zone of skin [12] = assay: Drug concentration in female albino rat abdomen skin assessed as radioactivity per gram of tissue at 20 mg/kg administered as single dose via gastric gavage measured after 3 hrs by autoradiographic analysis; format: ADME, organism-based; design: dose 20 mg/kg, dosed compound name [14C]Sunitinib; details: in vivo, po; procedure, shortened: as §2
[13] = Drug concentration in female albino rat eye assessed as radioactivity per gram of tissue at 20 mg/kg administered as single dose via gastric gavage measured after 6 hrs by autoradiographic analysis; format: ADME, organism-based; design: dose 20 mg/kg, dosed compound name [14C]Sunitinib; details: in vivo, po; procedure, shortened: as §1
Zone of skin [14] = assay: Drug concentration in male Lister Hooded pigmented rat abdomen skin assessed as radioactivity per gram of tissue at 20 mg/kg administered as single dose via gastric gavage measured after 336 hrs by autoradiographic analysis; format: ADME, organism-based; design: dose 20 mg/kg, dosed compound name [14C]Sunitinib; details: in vivo, po
Brain = assay: Drug concentration in male albino rat brain assessed as radioactivity per gram of tissue at 20 mg/kg administered as single dose via gastric gavage measured after 3 hrs by autoradiographic analysis; format: ADME, organism-based; design: dose 20 mg/kg, dosed compound name [14C]Sunitinib; details: in vivo, po
Heart [15] = assay: Drug concentration in male Lister Hooded pigmented rat heart assessed as radioactivity per gram of tissue at 20 mg/kg administered as single dose via gastric gavage measured after 168 hrs by autoradiographic analysis; format: ADME, organism-based; design: dose 20 mg/kg, dosed compound name [14C]Sunitinib; details: in vivo, po
[16] = Drug concentration in female Lister Hooded pigmented rat bone marrow assessed as radioactivity per gram of tissue at 20 mg/kg administered as single dose via gastric gavage measured after 24 hrs by autoradiographic analysis; format: ADME, organism-based; design: dose 20 mg/kg, dosed compound name [14C]Sunitinib; details: in vivo, po
Procedure, shortened: (§3)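 Lister Hooded (pigmented) rats, ca 7-8 weeks old, acclimated 7 days, given [14C]sunitinib L-malate by gastric gavage at 20 mg/kg (15 mg freebase/kg, 100 µCi/kg). One male and one female killed by CO2 at 24, 72, 168 and 336 h. Carcasses frozen in solid CO2/hexane and embedded in frozen cellulose. 30 µm sagittal cryosections were freeze-dried. Tissue radioactivity measured by quantitative whole-body autoradiography against calibration standards, with background subtracted.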

Heart [17] = assay: Drug concentration in female Lister Hooded pigmented rat heart assessed as radioactivity per gram of tissue at 20 mg/kg administered as single dose via gastric gavage measured after 24 hrs by autoradiographic analysis; format: ADME, organism-based; design: dose 20 mg/kg, dosed compound name [14C]Sunitinib; details: in vivo, po; procedure, shortened: as §3
[18] = Drug concentration in male albino rat preputial gland assessed as radioactivity per gram of tissue at 20 mg/kg administered as single dose via gastric gavage measured after 24 hrs by autoradiographic analysis; format: ADME, organism-based; design: dose 20 mg/kg, dosed compound name [14C]Sunitinib; details: in vivo, po
[19] = Drug concentration in male albino rat testis assessed as radioactivity per gram of tissue at 20 mg/kg administered as single dose via gastric gavage measured after 6 hrs by autoradiographic analysis; format: ADME, organism-based; design: dose 20 mg/kg, dosed compound name [14C]Sunitinib; details: in vivo, po
Thymus [20] = assay: Drug concentration in male albino rat thymus assessed as radioactivity per gram of tissue at 20 mg/kg administered as single dose via gastric gavage measured after 6 hrs by autoradiographic analysis; format: ADME, organism-based; design: dose 20 mg/kg, dosed compound name [14C]Sunitinib; details: in vivo, po
[21] = Drug concentration in female Lister Hooded pigmented rat pituitary gland assessed as radioactivity per gram of tissue at 20 mg/kg administered as single dose via gastric gavage measured after 24 hrs by autoradiographic analysis; format: ADME, organism-based; design: dose 20 mg/kg, dosed compound name [14C]Sunitinib; details: in vivo, po; procedure, shortened: as §3
Adrenal = assay: Drug concentration in female Lister Hooded pigmented rat adrenal assessed as radioactivity per gram of tissue at 20 mg/kg administered as single dose via gastric gavage measured after 72 hrs by autoradiographic analysis; format: ADME, organism-based; design: dose 20 mg/kg, dosed compound name [14C]Sunitinib; details: in vivo, po; procedure, shortened: as §3

- Cmax (Rattus norvegicus [1]): 2148 ngequiv/ml
- Tmax (Cynomolgus monkey): 4 h
- Radiolabel recovery (Large intestine): 0.08 ugequiv
- Radiolabel recovery [2]: 1.65 ugequiv
- Radiolabel recovery [3]: 61%
- Radiolabel recovery (Rattus norvegicus [4]): 1.1%
- Radiolabel recovery (Rattus norvegicus [5]): 87.4%
- Radiolabel recovery [6]: 87.3%
- Radiolabel recovery (Blood [7]): 0.16 ugequiv
- Radiolabel recovery (Kidney): 16.11 ugequiv
- Radiolabel recovery [8]: 18.79 ugequiv
- Radiolabel recovery (Liver): 2.09 ugequiv
- Radiolabel recovery (Blood [9]): 0.84 ugequiv
- Radiolabel recovery (Zone of skin [10]): 4.73 ugequiv
- Radiolabel recovery (Thymus [11]): 9.8 ugequiv
- Radiolabel recovery (Spleen): 0.06 ugequiv
- Radiolabel recovery (Zone of skin [12]): 3.16 ugequiv
- Radiolabel recovery [13]: 1.18 ugequiv
- Radiolabel recovery (Zone of skin [14]): 0.3 ugequiv
- Radiolabel recovery (Brain): 0.3 ugequiv
- Radiolabel recovery (Heart [15]): 0.06 ugequiv
- Radiolabel recovery [16]: 0.74 ugequiv
- Radiolabel recovery (Heart [17]): 0.47 ugequiv
- Radiolabel recovery [18]: 13.66 ugequiv
- Radiolabel recovery [19]: 0.9 ugequiv
- Radiolabel recovery (Thymus [20]): 6.43 ugequiv
- Radiolabel recovery [21]: 2.87 ugequiv
- Radiolabel recovery (Adrenal): 1.57 ugequiv
SMILES: CCN(CC)CCNC(=O)c1c(C)[nH]c(/[14CH]=C2\C(=O)Nc3ccc(F)cc32)c1C.O=C(O)C[C@H](O)C(=O)O
